What all share (parameters): scale not given: the % may be the effect or the level left
Assay [1] has as its target Cyclin-dependent kinase 2/cyclin A (Homo sapiens) (UniProt P24941+P20248+P78396). Briefly: Inhibition of Cyclin A-cyclin-dependent kinase 2 at 100 nM. The assay is classed as protein-complex assay. A digest of the protocol:
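Panel profiling of isolated kinases with inhibitor at 100 nM and 500 nM. […] Remaining kinase activity is expressed as % of control and is the mean of duplicate assays.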

Assay [2] concerns the target Proto-oncogene tyrosine-protein kinase Src (Homo sapiens) (UniProt P12931). Briefly: Inhibition of c-Src protein tyrosine kinase at 500 nM. The method in brief: (§1)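 Panel of 39 kinases, each tested at 100 and 500 nM inhibitor. […] Activity is expressed as % of control and is the mean of duplicate assays.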
Assay [3] addresses Tyrosine-protein kinase ZAP-70 (Homo sapiens) (UniProt P43403). Kind of assay: Inhibition of Zeta-chain (TCR) associated protein kinase 70 kDa (ZAP70) at 500 nM. A digest of the protocol:
as §1

The structures appear in SMILES notation.

Tyrosine-protein kinase ZAP-70 (Homo sapiens), sequence (P43403 whole entry): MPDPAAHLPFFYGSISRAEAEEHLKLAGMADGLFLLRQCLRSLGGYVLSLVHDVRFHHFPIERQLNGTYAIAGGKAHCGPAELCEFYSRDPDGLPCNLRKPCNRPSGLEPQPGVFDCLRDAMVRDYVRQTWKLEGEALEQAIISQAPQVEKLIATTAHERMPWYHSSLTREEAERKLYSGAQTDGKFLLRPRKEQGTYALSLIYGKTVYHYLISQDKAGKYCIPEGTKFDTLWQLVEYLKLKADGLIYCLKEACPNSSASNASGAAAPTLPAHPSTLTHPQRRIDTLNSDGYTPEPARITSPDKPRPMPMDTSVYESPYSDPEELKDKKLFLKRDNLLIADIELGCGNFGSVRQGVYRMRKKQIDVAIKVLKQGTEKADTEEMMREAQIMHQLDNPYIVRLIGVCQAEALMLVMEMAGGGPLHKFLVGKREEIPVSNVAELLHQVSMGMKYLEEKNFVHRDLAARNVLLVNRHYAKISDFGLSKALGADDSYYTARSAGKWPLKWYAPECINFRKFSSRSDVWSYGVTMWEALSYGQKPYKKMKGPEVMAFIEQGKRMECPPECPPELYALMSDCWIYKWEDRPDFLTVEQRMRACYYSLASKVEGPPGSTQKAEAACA
Proto-oncogene tyrosine-protein kinase Src (Homo sapiens), sequence (P12931 2-536 limits assumed): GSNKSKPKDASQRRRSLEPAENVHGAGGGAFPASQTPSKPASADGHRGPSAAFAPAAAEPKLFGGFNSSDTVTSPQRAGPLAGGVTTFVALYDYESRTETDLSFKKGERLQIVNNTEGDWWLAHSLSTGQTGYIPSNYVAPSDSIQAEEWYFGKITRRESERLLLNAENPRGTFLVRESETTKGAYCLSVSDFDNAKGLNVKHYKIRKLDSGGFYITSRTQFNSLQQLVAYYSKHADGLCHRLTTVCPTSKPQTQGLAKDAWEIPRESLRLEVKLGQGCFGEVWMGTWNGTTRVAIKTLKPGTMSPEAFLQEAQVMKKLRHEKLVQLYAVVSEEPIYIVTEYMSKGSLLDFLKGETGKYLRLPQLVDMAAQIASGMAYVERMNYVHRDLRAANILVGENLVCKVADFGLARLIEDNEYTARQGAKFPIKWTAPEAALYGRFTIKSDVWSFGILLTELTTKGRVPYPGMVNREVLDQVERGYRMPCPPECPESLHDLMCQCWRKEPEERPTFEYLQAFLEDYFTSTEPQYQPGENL

For `Cn1ccc2ccc3c4[nH]c5c(CCCN[C@H]6CC[C@H](O)CC6)cccc5c4c4c(c3c21)C(=O)NC4=O`, the values for the Control in assay [1], in assay [2] and in assay [3] were 83%, 91% and 107%, respectively.

Values taken from ChEMBL document CHEMBL1136094, “Novel, potent and selective cyclin D1/CDK4 inhibitors: indolo[6,7-a]pyrrolo[3,4-c]carbazoles” (Bioorg Med Chem Lett, 2003).
